The source of these data is paper PMC10655810 (Journal of Agricultural and Food Chemistry, 2023).

The test system of one series is RmuAP1CD. Put plainly: Effects of chemicals. The format is biochemical, Rhodotorula mucilaginosa. As to conditions: same test as Table 1; preincubation 37 °C, 3 h; BSA, pH 2.5. The essentials: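 Residual activity was then measured with 10 μg enzyme and 5 mg BSA per 1 mL at pH 2.5 for 1–1.5 h. The reaction was stopped with cold TCA (10% w/v final), centrifuged, and supernatant A280 read. Triplicate.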

The target of a further series is pepsin (Sus scrofa, UniProt P00791). Nature of the series: biochemical. As to conditions: for Proteolytic activity of pepsin (residual activity): pH 2.5. The arrangement: species or system porcine.
Sequence of pepsin (P00791 60-385): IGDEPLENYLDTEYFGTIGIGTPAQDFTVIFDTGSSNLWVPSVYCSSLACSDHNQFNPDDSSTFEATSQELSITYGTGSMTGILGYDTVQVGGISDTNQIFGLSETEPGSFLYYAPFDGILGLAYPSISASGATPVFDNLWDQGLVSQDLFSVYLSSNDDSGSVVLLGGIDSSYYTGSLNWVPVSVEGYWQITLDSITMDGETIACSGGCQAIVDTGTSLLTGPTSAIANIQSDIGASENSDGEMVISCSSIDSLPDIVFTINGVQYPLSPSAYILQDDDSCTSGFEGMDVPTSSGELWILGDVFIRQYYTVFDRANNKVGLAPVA
Another series concerns BSA. Particulars: cited from earlier work.
Setting [1] is: BSA denatured by 10 min preincubation at pH 0.8.

Regarding `CCCCCCCCCCCCOS(=O)(=O)[O-].[Na+]` [SDS, sodium dodecyl sulfate], the “Effect on the proteolytic activity of RmuAP1CD (in words)” value (shortened to “Effect on the proteolytic activity”) with RmuAP1CD was “moderately inhibited”. Besides, the “Proteolytic activity of pepsin (residual activity)” value at pepsin was 30 ± 4.0%.

On to `O=C(O)CN(CCN(CC(=O)O)CC(=O)O)CC(=O)O` [EDTA, ethylenediaminetetraacetic acid], for which the “Effect on the proteolytic activity” value with RmuAP1CD is on record as “unaffected”. Further, the remaining activity at 5000 µM on pepsin (pH 2.5, read-out: Proteolytic activity of pepsin (residual activity)) is 95 ± 2.5%.

In the case of Triton X-100, the “Effect on the proteolytic activity” value with RmuAP1CD is given as “moderately inhibited”.

With `O=S(=O)(F)Cc1ccccc1` [PMSF, phenylmethylsulfonyl fluoride], in the series on RmuAP1CD, the “Effect on the proteolytic activity” value is “unaffected”.

On to pepstatin A, for which the “Effect on the proteolytic activity” value in the series on RmuAP1CD is given as “drastically inhibited”.

As for pepsin, in the series on BSA (setting [1]), the “Activity of pepsin on HCl-denatured BSA at pH 4.5” value is listed as 65% and the “pH of peak activity of pepsin on HCl-denatured BSA” value is reported as 3.0. Further, the “Optimum pH of pepsin for BSA” value in the series on BSA (native BSA, pH 1.0 to 5.5) was “about 1.7”. Moreover, the “Activity of pepsin on BSA at pH 4.0, of its peak value” with BSA (native BSA) is recorded as 10%.

Consider `OCCS` [β-ME, β-mercaptoethanol], for which the “Effect on the proteolytic activity” value in the series on RmuAP1CD is “did not influence the peptidase activity”. Besides, the “Proteolytic activity of pepsin (residual activity)” value at pepsin was 90 ± 1.0%.
